proCasp7 act = counter-screen: procaspase-7 (human) activation | recombinant procaspase-7, Ac-DEVD-pNA absorbance 405 nm; D23A/D198A/D206A triple mutant, cannot self-cleave; scale: DMSO 0, 5 µM enzyme 100 | AID 463210 | 0.093% of 330,000 active | P55210 | activation, % at 8.5 µM;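 active means percent activation above the screen-wide mean plus 3 SD, cut at about 25% in these data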
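System: Procaspase-7 triple mutant (PC-7 D3A); measure: % activation from two-timepoint absorbance difference, scaled to controls; times: 1 h compound preincubation, 2 h substrate cleavage, 25 °C; also added: Ac-DEVD-pNA substrate, 400 µM as added; measured by: Epi-absorbance of released pNA at 405 nm, two timepoints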
GASC-1 inh = human JMJD2C demethylase inhibition. AID 2099. GST-JMJD2C(1-420) H3K9me3 demethylation, DELFIA europium. inhibition, % at 2.35 µM. 0.069% of 330,000 active;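 active means more than half of a compound's replicate wells show inhibition beyond 50%, single wells judged on their own value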;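 further: signal counts dimethyl H3K9 product captured on neutravidin plate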
Target sequence (Q9H3R0 1-420 limits assumed): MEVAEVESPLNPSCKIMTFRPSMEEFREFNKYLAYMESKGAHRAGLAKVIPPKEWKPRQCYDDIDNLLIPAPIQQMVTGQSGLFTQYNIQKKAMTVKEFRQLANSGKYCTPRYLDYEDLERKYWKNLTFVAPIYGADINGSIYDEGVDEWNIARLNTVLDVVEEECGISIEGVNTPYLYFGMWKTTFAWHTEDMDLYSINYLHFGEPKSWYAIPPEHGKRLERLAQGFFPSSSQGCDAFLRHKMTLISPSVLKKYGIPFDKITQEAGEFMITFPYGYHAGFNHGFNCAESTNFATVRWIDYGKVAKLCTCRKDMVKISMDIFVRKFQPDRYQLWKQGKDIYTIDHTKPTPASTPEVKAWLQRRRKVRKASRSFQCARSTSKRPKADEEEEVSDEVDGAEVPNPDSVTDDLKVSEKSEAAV
GRK2 aptamer HTS = human GRK2 inhibition via aptamer displacement; AID 488847; 0.59% of 330,000 active; inhibition of aptamer binding, % at 10 µM; bead flow cytometry, FAM-aptamer displacement from GRK2;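 active means inhibition of aptamer binding above 40%, roughly 3 SD of noise, on plates passing a quality check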;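 further: median bead fluorescence of bound FAM aptamer so fluorescent compounds give negative values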
VLA-4 inh = inhibition in a human VLA-4 binding assay; VLA-4 expressing cells, ligand binding flow cytometry; inhibition, % (about 7 µM as worked out from the volumes in the protocol); 0.2% of 330,000 active; AID 2557; in the data active means inhibition above about 50%
Lipid droplet = modulators of hepatic lipid droplet formation. AML12 mouse hepatocytes, oleate lipid droplets, BODIPY imaging. inhibition, % at 6.5 µM. 0.4% of 240,000 active;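 active means lipid droplet intensity inhibited by at least 50%, with more than 500 cells counted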
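Technique: fluorescence imaging, 20x objective, two fields per well / Assay system: AML12 hepatocytes (mouse) / Measure: % inhibition of lipid droplet signal / Doses: 6.5 µM single-point dosing / Incubation: overnight exposure / Reagent: 100 µM oleic acid challenge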
procasp3 activ = activates human procaspase-3; recombinant procaspase-3 D3A, Ac-DEVD-pNA absorbance 405 nm; 0.11% of 330,000 active; P42574; activation, % at 8.5 µM;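 active means activation above the mean of all tested compounds plus 3 SD, cut at about 21% in these data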
Target sequence (P42574 whole entry D9A/D28A/D175A): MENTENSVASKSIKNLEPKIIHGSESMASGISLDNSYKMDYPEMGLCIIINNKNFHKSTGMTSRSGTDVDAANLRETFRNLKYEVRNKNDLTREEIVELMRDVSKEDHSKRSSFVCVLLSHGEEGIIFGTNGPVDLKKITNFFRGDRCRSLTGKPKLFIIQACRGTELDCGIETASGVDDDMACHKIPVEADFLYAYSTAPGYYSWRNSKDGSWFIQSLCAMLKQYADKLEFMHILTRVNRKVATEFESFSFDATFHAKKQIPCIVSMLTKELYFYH
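Test system: Procaspase-3 D3A mutant; medium: Zinc-free HEPES/NaCl buffer with 0.01% Triton X-100 at pH 7.4; reagent: DEVD-pNA substrate; doses: one concentration, 8.5 µM nominal, 0.8% DMSO; times: 1 h preincubation plus 2 h reaction at 25 °C; signal: Epi-absorbance at 405 nm of released p-nitroaniline, 0 and 120 min; replicates: singlicate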
GRK2 CP1 = human GRK2 inhibition confirmation, cherry pick 1 | shares compounds with GRK2 aptamer HTS | bead-bound GRK2, FAM-aptamer displacement, flow cytometry | aptamer displacement, % at 10 µM | 4% of 2,000 active;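 active means aptamer displacement above 40%, near three times the noise of non-fluorescent compounds, on plates passing quality checks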;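 further: negative values mostly reflect intrinsic compound fluorescence rather than true enhancement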
FAM quench CP1 = quenches fluorescent RNA aptamer, GRK2 hit artifact; shares compounds with GRK2 aptamer HTS; 2,000 tested, under 10 active; fluorescence response (% of DMSO), % at 10 µM; Carboxyfluorescein RNA aptamer on beads, flow cytometry quenching; stronger effect = lower value; AID 504580;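 active means compounds that quench the bead-bound fluorescent RNA probe, cutting fluorescence to under half of the solvent control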;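 further: counterscreen run without GRK2 so only probe quenching by compound is measured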
GRK2 confirm 2 = human GRK2 inhibition confirmation, cherry pick 2; shares compounds with GRK2 aptamer HTS; bead-bound GRK2, FAM-aptamer displacement, flow cytometry; inhibition of aptamer binding, % at 10 µM; 360 tested, under 10 active; AID 504782;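 active means inhibition of aptamer binding above 40%, about triple the noise seen with nonglowing compounds, on plates passing quality control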;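 further: negative values mostly come from compounds that fluoresce themselves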
FAM quench SP = aptamer fluorescence quenching in GRK2 counter-screen; carboxyfluorescein RNA aptamer beads, flow cytometry quenching; stronger effect = lower value; 360 tested, under 10 active; fluorescence response vs DMSO, % at 10 µM; shares compounds with GRK2 aptamer HTS;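 active means response vs DMSO under 50%, meaning signal dropped by over half, treated as fluorescence quencher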;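 further: labelled aptamer on streptavidin beads without GRK2 as a quench counter-screen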
Numbers stand for hits; . = inactive; ? = inconclusive; / = no result given. The list is not random: actives were taken first. Their share in the collection is about 1.3%.

SMILES | proCasp7 act | GASC-1 inh | GRK2 aptamer HTS | VLA-4 inh | Lipid droplet | procasp3 activ | GRK2 CP1 | FAM quench CP1 | others
O=C(Nc1nc2c(ccc3ccccc32)s1)c1ccco1 | . | . | . | . | / | . | / | / | GRK2 confirm 2=.;FAM quench SP=.
COCCNC(=O)CN1C(=O)c2cccc3cccc1c23 | . | . | . | . | . | . | / | /
Fc1cccc(Nc2c3c(nc4ccccc24)CCC3)c1 | . | . | . | . | . | . | / | / | GRK2 confirm 2=.;FAM quench SP=.
COc1ccc(C(CC(=O)N2CCCC2)c2c(OC)cc(OC)c3c(-c4ccccc4)cc(=O)oc23)cc1 (stereo unspecified) | . | . | . | . | . | . | / | /
COC(=O)CNc1n[nH]c(=S)[nH]c1=O | . | . | 85 | . | / | . | . | .
Cc1oc(-c2ccccc2)cc1C(=O)Nc1ccc2ccccc2c1 | . | . | 98 | . | / | . | . | .
O=C(Nc1nc(-c2cccs2)cs1)c1ccc(S(=O)(=O)N2CCCC2)cc1 | . | . | . | . | / | . | . | .
CCNC(=O)CC1C(=O)N(c2ccc(C)cc2)C(=O)N1CCOC (stereo unspecified) | . | . | . | . | . | . | / | /
CC(=O)Nc1cccc(OCc2cnc(Cl)s2)c1 | . | . | . | . | . | . | / | /
COc1cc2ncnc(NCc3ccccc3)c2cc1OC | . | . | . | . | ? | . | / | /
CCN(C(=O)Cn1c(=O)oc2ccccc21)c1cccc(C)c1 | . | . | . | . | . | . | / | /
C[C@@H]1COC(=O)[C@@H](CC(=O)OC(C)(C)C)C/C=C\C[C@@H](CC(=O)N[C@H](CO)Cc2ccccc2)C(=O)N1 | . | . | . | . | / | . | / | /
COc1ccccc1N1CCN(/N=C/c2ccc(Cl)c([N+](=O)[O-])c2)CC1 | . | . | 100 | . | . | . | . | .
COc1ccc(-c2nnc(C(C)Nc3cccc(C(=O)NC4CC4)c3)o2)cc1 (stereo unspecified) | . | . | . | . | / | . | . | .
COC(=O)C1N2C(=O)[C@@H](NC(=O)COc3ccccc3)[C@H]2SC1(C)C (stereo partly specified) | . | . | . | . | / | . | / | /
NC(=O)COC(=O)c1cc(-c2ccco2)nc2ccccc12 | . | . | . | . | . | . | / | /
CCC(C)NC(=O)CNC(=O)c1nn(-c2ccc(OC)cc2)c(=O)c2ccccc12 (stereo unspecified) | . | . | 44 | . | / | . | . | .
CSC1=NC(=O)/C(=C/c2ccc(SC)cc2)S1 | . | . | 58 | . | / | . | . | .
CCn1c(SCC(=O)NC2CCCCC2)nnc1C(CO)NC(=O)c1ccccc1 (stereo unspecified) | . | . | . | . | . | . | / | /
COC(=O)COc1cccc(NC(=O)c2ccc(C)cc2)c1 | . | . | . | . | / | . | / | /
O=C(C[n+]1cc(-c2ccccc2)n2c1CCC2)Nc1nc(-c2ccccc2)cs1 | . | . | . | . | . | . | / | /
CCn1c(C(=O)O)c(CC(=O)N(C)c2ccc(OC)cc2OC)c2ccccc21 | . | . | 58 | . | / | . | . | .
CC1=C(C(=O)OCC2CCCCC2)C(c2cccc(O)c2)NC(=O)N1 (stereo unspecified) | . | . | . | . | . | . | / | /
COc1ccc(C2=NO[C@@H]3C(=O)N(c4ccc5c(c4)OCCO5)C(=O)[C@H]23)cc1OC | . | . | . | . | . | . | / | / | GRK2 confirm 2=.;FAM quench SP=.
Cc1ccc(SCC(=O)NCCC2=CCCCC2)cc1 | . | . | 45 | . | / | . | . | .
SMILES | proCasp7 act | GASC-1 inh | GRK2 aptamer HTS | VLA-4 inh | Lipid droplet | procasp3 activ | GRK2 CP1 | FAM quench CP1 | others
Cc1ccc(C(=O)COC(=O)[C@@H](NC(=O)c2ccco2)C(C)C)s1 | . | . | . | . | / | . | / | /
O=C(Nc1nc2c(F)c(F)c(F)cc2s1)c1ccco1 | . | . | . | . | . | . | / | /
O=C(NCCNCCO)C1(C(F)(F)F)C/C(=C\CCO)CCCO1 (stereo unspecified) | . | . | . | . | / | . | / | /
CS(=O)(=O)N(CC(=O)NCCSCc1ccccc1)c1ccccc1Cl | . | . | . | . | . | . | / | /
O=C(NC1CCCCCC1)C(=O)NC1CC1 | . | . | . | . | . | . | / | /
CC(C)c1ccc(NC2CCCN(C(=O)c3ccoc3)C2)cc1 (stereo unspecified) | . | . | . | . | . | . | / | /
Cc1ccc(S(=O)(=O)CCC(=O)NCCc2ccc(Cl)cc2)cc1 | . | . | . | . | . | . | / | /
Cc1cccc(-c2nc(CN3CCCC(C(=O)NC4CCCCCC4)C3)c(C)o2)c1 (stereo unspecified) | . | . | . | . | / | . | . | .
CCOc1ccc(NC(=O)CN(C)C(=O)c2ccc(COc3ccccc3)cc2)cc1OCC | . | . | . | . | / | . | . | .
Cc1ccc(Nc2c([N+](=O)[O-])cc(C(=O)N3CC(=O)Nc4ccccc43)cc2[N+](=O)[O-])c(C)c1 | . | . | 100.0 | . | / | . | . | .
O=C(CCN1CCCCC1)N1CCc2c([nH]c3ccccc23)C1c1cccnc1 (stereo unspecified) | / | / | / | / | / | / | . | .
Nc1c(C(=O)c2ccc(Cl)cc2)sc2c1c(=O)[nH]c(=O)n2-c1ccccc1 | . | . | 100 | . | . | . | / | / | GRK2 confirm 2=.;FAM quench SP=.
COc1ccccc1N1CCN(C(=O)C2CCN(C(=O)c3ccccc3C)CC2)CC1 | . | . | . | . | . | . | / | /
Fc1ccc(CSc2ccc(-c3ccc4c(c3)OCO4)nn2)cc1 | . | . | 49 | . | . | . | / | / | GRK2 confirm 2=.;FAM quench SP=.
Cn1c2ccccc2c2cc(C(=O)OCC(=O)N3CC(=O)Nc4ccccc43)sc21 | . | . | . | . | / | . | . | .
CCCCn1c(N)c(N(CC(C)C)C(=O)CCNC(=O)c2ccc(Cl)cc2)c(=O)[nH]c1=O | . | . | . | . | / | . | / | /
N[C@H]1CONC1=O | . | . | . | . | / | . | . | .
O=C(NCCCN1CCN(c2cccc(Cl)c2)CC1)C1(S(=O)(=O)c2ccc(Cl)cc2)CC1 | . | . | . | . | . | . | . | .
O=C(COC(=O)Cc1ccsc1)Nc1ccc(Br)cc1 | . | / | . | . | / | . | / | /
COc1ccc(CNC(=O)C2CC(C)=C(C)CC2C(=O)O)cc1OC (stereo unspecified) | . | . | . | . | . | . | / | / | GRK2 confirm 2=.;FAM quench SP=.
Cc1cccc(NC(=O)CN2CCN(C(=O)c3c(C)nn(Cc4ccccc4)c3C)CC2)c1C | . | . | . | . | / | . | / | /
Cc1ccc(CNC(=O)COC(=O)CCC(=O)c2cccs2)cc1 | . | . | . | . | . | . | / | /

Source: PubChem BioAssay (several laboratories)
